Calls of active or inactive are those of the source. The calls are words filed in the database; no cut-off is given here.
Assays:
Escherichia coli [1] = test: Inhibition of curli protein biogenesis in uropathogenic Escherichia coli UTI89 at 60 to 250 uM after 48 hrs in YESCA broth medium by polyacrylamide gel-shift assay
Escherichia coli [2] = test: Inhibition of curli protein biogenesis in uropathogenic Escherichia coli UTI89 assessed as complete inhibition of biofilm formation in PVC wells at 400 uM after 48 hrs in YESCA broth medium by crystal violet staining; type: functional, organism-based
How it was run: (§1)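 UTI89 was grown 48 h in YESCA broth in PVC microtiter wells with compound. Wells were rinsed, stained with crystal violet and quantified. Percent inhibition is relative to no-compound controls included on each plate. Data are four experiments, with bars as s.d.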

Escherichia coli [3] = test: Inhibition of type 1 pili biogenesis in uropathogenic Escherichia coli UTI89 at 5 to 15 uM after 48 hrs by congo red staining-based confocal microscopy; type: functional, organism-based
Escherichia coli [4] = test: Inhibition of CsgG biogenesis in Escherichia coli K-12 at 2.5 mM after […] by polyacrylamide gel-shift assay; type: functional, organism-based
How it was run: (§2)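 MC4100 was grown 48 h at 26 °C on YESCA agar containing compound at 0.1, 1.0 or 2.5 mM final, with a DMSO carrier control (3.6% v/v). Cells were resuspended in PBS to OD600 0.5 and curli were dissociated with HFIP or formic acid. CsgA, CsgB, CsgF and CsgG were detected by SDS-PAGE immunoblot with curli-specific antibodies. MC4100Δcsg served as negative control.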

Escherichia coli [5] = test: Inhibition of curli protein biogenesis in uropathogenic Escherichia coli UTI89 assessed as complete inhibition of biofilm formation in PVC wells at 200 uM after 48 hrs in YESCA broth medium by crystal violet staining; type: functional, organism-based
How it was run: as §1

Escherichia coli [6] = test: Inhibition of curli protein biogenesis in uropathogenic Escherichia coli UTI89 at 60 to 250 uM after 48 hrs in YESCA broth medium by polyacrylamide gel-shift assay; type: functional, organism-based
How it was run: (§3)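 UTI89 was inoculated from an overnight LB culture into YESCA broth containing compound and shaken at 100 rpm, 28 °C, for 48 h. Cells were pelleted, resuspended in PBS and normalized to OD600 0.5. Curli were dissolved with formic acid and analysed by curli-antibody immunoblot. Samples prepared the same way were also imaged by high-resolution EM.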

Escherichia coli [7] = test: Antibacterial activity against Escherichia coli UTI89 at 400 uM after 24 hrs by spectrophotometry; type: functional, organism-based
Escherichia coli [8] = test: Inhibition of type 1 pili biogenesis in uropathogenic Escherichia coli UTI89 at 5 to 15 uM after 48 hrs by calcofluor staining-based confocal microscopy; type: functional, organism-based
Escherichia coli [9] = test: Inhibition of curli protein biogenesis in uropathogenic Escherichia coli UTI89 assessed as inhibition of biofilm formation in PVC wells at 100 uM after 48 hrs in YESCA broth medium by crystal violet staining; type: functional; conditions: UTI89, 48 h
How it was run: as §1

Escherichia coli [10] = test: Inhibition of curli protein biogenesis in uropathogenic Escherichia coli UTI89 at 60 to 250 uM after 48 hrs by electron microscopy; type: functional, organism-based
How it was run: as §3

Escherichia coli [11] = test: Inhibition of type 1 pili biogenesis in uropathogenic Escherichia coli UTI89 at 5 to 15 uM after 48 hrs by SYTO83 staining-based confocal microscopy; type: functional, organism-based
Escherichia coli [12] = test: Inhibition of type 1 pili biogenesis in uropathogenic Escherichia coli UTI89 assessed as complete inhibition of biofilm formation in PVC wells at 50 uM after 48 hrs in LB broth medium by crystal violet staining; type: functional; conditions: UTI89, 48 h
How it was run: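 UTI89 was grown 48 h in LB broth in PVC microtiter wells with compound; biofilm here is type 1 pili-dependent. Wells were rinsed and stained with crystal violet. Percent inhibition is relative to no-compound controls on each plate, from four experiments.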

Escherichia coli [13] = test: Inhibition of CsgF biogenesis in Escherichia coli K-12 at 2.5 mM after […] by polyacrylamide gel-shift assay; type: functional, organism-based
How it was run: as §2

[14] = target: Major curlin subunit (Escherichia coli (strain K12)) (UniProt P28307); test: Inhibition of CsgA polymerization in Escherichia coli K-12 at 25 uM after 24 hrs by thioflavin-T amyloid polymerization assay
Chain of Major curlin subunit (Escherichia coli (strain K12)) (P28307 whole entry): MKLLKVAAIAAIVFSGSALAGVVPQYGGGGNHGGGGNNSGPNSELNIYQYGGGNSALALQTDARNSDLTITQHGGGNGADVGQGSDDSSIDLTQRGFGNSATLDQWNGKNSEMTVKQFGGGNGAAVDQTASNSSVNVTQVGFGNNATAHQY
How it was run: (§4)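 Freshly purified, soluble, unstructured C-terminal His6-CsgA (25 μM) was incubated with 25 μM ThT with or without compound. Fluorescence (excitation 438 nm, emission 495 nm) was followed over time at 60-min intervals. Soluble CsgA was confirmed by SDS-PAGE and anti-CsgA western blot, since polymerized CsgA is SDS-insoluble.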

Escherichia coli [15] = test: Inhibition of curli protein biogenesis in Escherichia coli K-12 at 2.5 mM […] by polyacrylamide gel-shift assay; type: functional, organism-based
How it was run: as §2

[16] = target: Major curlin subunit (Escherichia coli (strain K12)) (UniProt P28307); test: Inhibition of CsgA polymerization in Escherichia coli K-12 at 125 uM after 24 hrs by thioflavin-T amyloid polymerization assay
How it was run: as §4

Escherichia coli [17] = test: Inhibition of type 1 pili biogenesis in uropathogenic Escherichia coli UTI89 at 25 uM after 48 hrs in YESCA broth medium by […]; type: functional, organism-based
How it was run: (§5)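 Pellicle formation was scored visually in a 24-well plate assay. UTI89 was grown in Congo red-containing YESCA broth at 30 °C, with pellicles judged about 48 h after inoculation. DMSO carrier served as control.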

[18] = target: Major curlin subunit (Escherichia coli (strain K12)) (UniProt P28307); test: Inhibition of CsgA polymerization in Escherichia coli K-12 at 10 uM after 24 hrs by thioflavin-T amyloid polymerization assay
How it was run: as §4

Escherichia coli [19] = test: Antibacterial activity against uropathogenic Escherichia coli UTI89 infected in C3H/HeN mouse assessed as reduction bacterial load in bladder at 250 uM after 6 hrs post-infection by punctate violet staining relative to control; type: functional, Urinary bladder
How it was run: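 UTI89 was grown under type 1 pili-inducing conditions with or without 250 μM compound, then resuspended in PBS to OD600 0.5. 50 μl (1–2 × 10^7 CFU) was instilled transurethrally into 7–8-week-old female C3H/HeN mice. At 6 hpi, bladders were homogenized and plated for CFU (16 h, 37 °C), or fixed and LacZ-stained to count IBCs. Two-tailed Mann-Whitney test.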

Escherichia coli [20] = test: Inhibition of curli protein biogenesis in uropathogenic Escherichia coli UTI89 assessed as inhibition of biofilm formation in PVC wells at 50 uM after 48 hrs in YESCA broth medium by crystal violet staining; type: functional; conditions: UTI89, 48 h
How it was run: as §1

Escherichia coli [21] = test: Inhibition of […] in uropathogenic Escherichia coli UTI89 at 5 uM after 48 hrs in YESCA broth medium by congo red staining-based […]; type: functional, organism-based
How it was run: as §5

Escherichia coli [22] = test: Inhibition of curli protein biogenesis in Escherichia coli K-12 at 1 mM after […] by polyacrylamide gel-shift assay; type: functional, organism-based
How it was run: as §2

Escherichia coli [23] = test: Inhibition of type 1 pili biogenesis in uropathogenic Escherichia coli UTI89 at 500 uM after 48 hrs in YESCA broth medium by congo red staining-based confocal microscopy; type: functional, organism-based; conditions: in the assay text read “curli-dependent pellicle formation” for “type 1 pili biogenesis”
How it was run: as §5

Escherichia coli [24] = test: Inhibition of curli protein biogenesis in uropathogenic Escherichia coli UTI89 assessed as complete inhibition of biofilm formation in PVC wells at 50 to 400 uM after 48 hrs in YESCA broth medium by crystal violet staining; type: functional, organism-based
How it was run: as §1

SMILES	inhibition (Escherichia coli [1])	inhibition (Escherichia coli [2])	inhibition (Escherichia coli [3])	inhibition (Escherichia coli [4])	inhibition (Escherichia coli [5])	inhibition (Escherichia coli [6])	Activity (Escherichia coli [7])	inhibition (Escherichia coli [8])	inhibition at 100 µM (Escherichia coli [9]) [%]	inhibition (Escherichia coli [10])	inhibition (Escherichia coli [11])	inhibition at 50 µM (Escherichia coli [12]) [%]	inhibition (Escherichia coli [13])	inhibition [14]	inhibition (Escherichia coli [15])	inhibition [16]	inhibition (Escherichia coli [21])	other results
O=C(O)[C@@H]1CSc2c(-c3ccc(F)c(F)c3)c(Cc3ccc4ccccc4c3)cc(=O)n21	Active	Active	Active	inactive	Active	Active	inactive	Active	50	Active	Active	92	inactive	Active	Active	Active	–	inhibition (Escherichia coli [17]): Active
O=C(O)[C@@H]1CSc2c(-c3cccc(C(F)(F)F)c3)c(Cc3cccc4ccccc34)cc(=O)n21	Active	–	Active	inactive	–	Active	inactive	Active	90	Active	Active	99	inactive	Active	–	Active	Active	inhibition [18]: Active; fold change (FC) (Escherichia coli [19]): 10; inhibition at 50 µM (Escherichia coli [20]): 50%; inhibition (Escherichia coli [22]): Active
O=C(O)[C@@H]1CSc2c(C3CC3)c(Cc3cccc4ccccc34)cc(=O)n21	–	–	–	inactive	–	–	inactive	–	–	inactive	–	38	inactive	–	–	–	–	inhibition (Escherichia coli [23]): inactive; inhibition (Escherichia coli [24]): inactive
O=C(O)[C@@H]1CSc2c(-c3ccc(Br)cc3)c(Cc3cccc4ccccc34)cc(=O)n21	Active	Active	–	inactive	Active	Active	inactive	–	50	Active	–	–	inactive	–	inactive	–	inactive	–

Reference: ChEMBL document CHEMBL1212778, “Small-molecule inhibitors target Escherichia coli amyloid biogenesis and biofilm formation” (2009)
